In ChEMBL document CHEMBL1138744, “In vitro cytotoxic activities of 2-alkyl-4,6-diheteroalkyl-1,3,5-triazines: new molecules in anticancer research” (J Med Chem, 2004):

What was measured:
Assay type in all cases: functional, cell-based; call rule not given here
[1] = Cytotoxic activity of compound towards human L1210 cell line after 72 hr of administration; a is No cytotoxic effect
HL-60 [2] = experiment: Cytotoxic activity of compound towards human HL60 cell line after 48 hr of administration; settings: HL-60, 48 h
C6 [3] = experiment: Cytotoxic activity of compound towards […] cell line after 48 hr of administration; settings: Rattus norvegicus, C6, 48 h
HL-60 [4] = experiment: Cytotoxic activity of compound towards human HL60 cell line after 72 hr of administration; settings: HL-60, 72 h
C6 [5] = experiment: Cytotoxic activity of compound towards […] cell line after 72 hr of administration; settings: Rattus norvegicus, C6, 72 h
L1210 [6] = experiment: Cytotoxic activity of compound towards […] cell line after 48 hr of administration; NE= No effect
L1210 [7] = experiment: Cytotoxic activity of compound towards human L1210 cell line after 72 hr of administration; settings: Mus musculus, L1210, 72 h
L1210 [8] = experiment: Cytotoxic activity of compound towards human leukemia L1210 cell line after 48 hr of administration; settings: Mus musculus, L1210, 48 h
LOX IMVI = experiment: Cytotoxic activity of compound towards human cancer cell line LOX IMVI (melanoma)
Method in brief: (§1)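 Compounds first passed a one-dose primary assay on three cell lines, then were tested on a 60-line human tumour panel. Dose–response curves gave growth-inhibition values (IG50, μM). For each compound, only the most sensitive of the 60 lines was reported.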

HL-60 [9] = experiment: Cytotoxic activity of compound towards human HL60 cell line after 48 hr of administration; NE= No effect
L1210 [10] = experiment: Cytotoxic activity of compound towards human L1210 cell line after 72 hr of administration; NE= No effect
C6 [11] = experiment: Cytotoxic activity of compound towards […] cell line after 72 hr of administration; NE= No effect
HL-60 [12] = experiment: Cytotoxic activity of compound towards human HL60 cell line after 72 hr of administration; NE= No effect
CAKI-1 = experiment: Cytotoxic activity of compound towards human cancer cell line CAKI-1 (renal cancer); method in brief: as §1
HOP-62 = experiment: Cytotoxic activity of compound towards human cancer cell line HOP-62 (lung cancer); method in brief: as §1
SR = experiment: Cytotoxic activity of compound towards human cancer cell line SR (leukemia); method in brief: as §1
HCT-116 = experiment: Cytotoxic activity of compound towards human cancer cell line HCT116 (colon cancer); method in brief: as §1
OVCAR-4 = experiment: Cytotoxic activity of compound towards human cancer cell line OVCAR-4 (ovarian cancer); method in brief: as §1

SMILES	IC50 (HL-60 [2])	IC50 (C6 [3])	IC50 (HL-60 [4])	IC50 (C6 [5])	IC50 (L1210 [7])	IC50 (L1210 [8])	other results
COc1ccc(Nc2nc(C#CC(C)(C)C)nc(Nc3ccc(OC)cc3)n2)cc1	589 µM	> 10000 µM	575 µM	> 10000 µM	–	–	IC50 [1]: No effect; IC50 (L1210 [6]): Not Active
COc1nc(C#CC(C)(C)O)nc(OC)n1	15.8 µM	16.2 µM	15.1 µM	15.1 µM	12.9 µM	14.1 µM	–
CC(C)c1nc(N2CCOCC2)nc(N2CCOCC2)n1	87.1 µM	141 µM	200 µM	490 µM	67.6 µM	93.3 µM	–
COc1nc(C#CCCCC#N)nc(OC)n1	–	–	–	–	–	–	GI50 (LOX IMVI): 2090 nM
CC(C)(C)C#Cc1nc(N(CCO)CCO)nc(N(CCO)CCO)n1	–	3390 µM	–	–	–	–	IC50 (HL-60 [9]): Not Active; IC50 (L1210 [10]): Not Active; IC50 (C6 [11]): Not Active; IC50 (L1210 [6]): Not Active; IC50 (HL-60 [12]): Not Active
C1CN(c2nc(N3CCOCC3)nc(N3CCOCC3)n2)CCO1	129 µM	151 µM	100 µM	288 µM	110 µM	151 µM	–
COc1nc(OC)nc(OC)n1	302 µM	–	339 µM	–	–	–	–
COc1nc(OC)nc(-c2cccc(F)c2)n1	–	–	–	–	–	–	IC50 (CAKI-1): < 10 nM
CC(C)(C)C#Cc1nc(N2CCOCC2)nc(N2CCOCC2)n1	182 µM	6610 µM	389 µM	–	120 µM	182 µM	IC50 (C6 [11]): Not Active
CCC(O)C#Cc1nc(OC)nc(OC)n1 (stereo not given)	–	–	–	–	–	–	IC50 (HOP-62): 4.9 µM
COc1ccc(Oc2nc(C#CC(C)(C)O)nc(Oc3ccc(OC)cc3)n2)cc1	17 µM	> 10000 µM	36.3 µM	> 10000 µM	14.1 µM	11 µM	IC50 (SR): 630 nM
COc1ccc(Oc2nc(Oc3ccc(OC)cc3)nc(Oc3ccc(OC)cc3)n2)cc1	70.8 µM	–	52.5 µM	–	–	–	–
COc1nc(C#CC2CCCCC2)nc(OC)n1	–	–	–	–	–	–	IC50 (HCT-116): 400 nM
COc1nc(C#CC(C)(C)C)nc(OC)n1	7.08 µM	16.6 µM	7.08 µM	16.6 µM	9.12 µM	12 µM	IC50 (SR): 5250 nM
CC[C@H](C)Cc1nc(N2CCOCC2)nc(N2CCOCC2)n1	219 µM	575 µM	141 µM	240 µM	57.5 µM	141 µM	–
COc1nc(C#CC2(O)CCCCC2)nc(OC)n1	–	–	–	–	–	–	IC50 (OVCAR-4): 1860 nM
